Data published in ChEMBL document CHEMBL2034974, “Design, synthesis and structure-activity relationships of new triazole derivatives containing N-substituted phenoxypropylamino side chains” (2012).
Converted amounts (≈) assume the structure as drawn.

Experiments:
Assay type in all cases: functional
Candida albicans = assay: Antifungal activity against Candida albicans after 24 hrs by serial dilution method
In short: (§1)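 NCCLS broth microdilution in 96-well plates, with ATCC or clinical isolate strains. Medium was RPMI 1640 buffered with 0.165 M MOPS, and compounds were dissolved in DMSO and serially diluted in medium. Yeasts were incubated at 35 °C and growth was read at 24 h. MIC80 was taken as the lowest concentration giving ≥80% growth inhibition versus the drug-free control.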

Candida tropicalis = assay: Antifungal activity against Candida tropicalis after 24 hrs by serial dilution method; in short: as §1
Candida parapsilosis = assay: Antifungal activity against Candida parapsilosis after 24 hrs by serial dilution method; settings: Lodderomyces parapsilosis; in short: as §1
Cryptococcus neoformans = assay: Antifungal activity against Cryptococcus neoformans after 72 hrs by serial dilution method
In short: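 Cryptococcus yeast, ATCC or clinical isolate, tested by NCCLS serial dilution in 96-well plates with RPMI 1640 plus 0.165 M MOPS. Compounds were dissolved in DMSO and serially diluted in medium. Incubation was at 35 °C with MIC80 read at 72 h, defined as the lowest concentration giving ≥80% growth inhibition relative to control.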

Pichia kudriavzevii = assay: Antifungal activity against Candida krusei after 24 hrs by serial dilution method; in short: as §1
Trichophyton rubrum = assay: Antifungal activity against Trichophyton rubrum by serial dilution method
In short: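 Dermatophyte, ATCC or clinical isolate, tested by NCCLS serial-dilution microtest in RPMI 1640 buffered with 0.165 M MOPS. Compounds were dissolved in DMSO and diluted serially in medium, and incubation was at 28 °C. The endpoint was MIC80, the lowest concentration reducing turbidity to ≥80% inhibition of control growth.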

Row | Compound | MIC80 (Candida albicans) [µg/mL] | MIC80 (Candida tropicalis) [µg/mL] | MIC80 (Candida parapsilosis) [µg/mL] | MIC80 (Cryptococcus neoformans) [µg/mL] | MIC80 (Pichia kudriavzevii) [µg/mL] | MIC80 (Trichophyton rubrum) [µg/mL]
1 | CN(CCCOc1ccc(Br)cc1)CC(O)(Cn1cncn1)c1ccc(F)cc1F (centres undefined) | 0.5 (≈ 1.04 µM) | 2 (≈ 4.16 µM) | 1 (≈ 2.08 µM) | 1 (≈ 2.08 µM) | 2 (≈ 4.16 µM) | 2 (≈ 4.16 µM)
2 | CN(CCCOc1ccccc1)CC(O)(Cn1cncn1)c1ccc(F)cc1F (centres undefined) | 0.0125 (≈ 0.0311 µM) | < 0.125 | 0.125 (≈ 0.311 µM) | 1 (≈ 2.48 µM) | 0.5 (≈ 1.24 µM) | 1 (≈ 2.48 µM)
3 | CCOC(=O)CN(CCCOc1ccccc1)CC(O)(Cn1cncn1)c1ccc(F)cc1F (racemic) | 2 (≈ 4.21 µM) | 8 (≈ 16.9 µM) | > 64 | 8 (≈ 16.9 µM) | 4 (≈ 8.43 µM) | 8 (≈ 16.9 µM)
4 | COC(=O)CN(CCCOc1ccccc1)CC(O)(Cn1cncn1)c1ccc(F)cc1F (racemic) | 2 (≈ 4.34 µM) | 8 (≈ 17.4 µM) | > 64 | 16 (≈ 34.7 µM) | 4 (≈ 8.69 µM) | 2 (≈ 4.34 µM)
5 | OC(CN(CCCOc1ccccc1)Cc1ccc(F)cc1)(Cn1cncn1)c1ccc(F)cc1F (racemic) | 4 (≈ 8.06 µM) | 8 (≈ 16.1 µM) | 16 (≈ 32.2 µM) | 8 (≈ 16.1 µM) | 8 (≈ 16.1 µM) | 32 (≈ 64.4 µM)
6 | Cc1ccc(CN(CCCOc2ccccc2)CC(O)(Cn2cncn2)c2ccc(F)cc2F)cc1 (racemic) | 8 (≈ 16.2 µM) | 8 (≈ 16.2 µM) | 8 (≈ 16.2 µM) | 4 (≈ 8.12 µM) | 4 (≈ 8.12 µM) | 16 (≈ 32.5 µM)
7 | OC(CN(CCCOc1ccccc1)Cc1ccccc1)(Cn1cncn1)c1ccc(F)cc1F (racemic) | 2 (≈ 4.18 µM) | 8 (≈ 16.7 µM) | 64 (≈ 134 µM) | 16 (≈ 33.4 µM) | 8 (≈ 16.7 µM) | 16 (≈ 33.4 µM)
8 | CCCCN(CCCOc1ccccc1)CC(O)(Cn1cncn1)c1ccc(F)cc1F (racemic) | 2 (≈ 4.5 µM) | 8 (≈ 18 µM) | 16 (≈ 36 µM) | 4 (≈ 9 µM) | 1 (≈ 2.25 µM) | 8 (≈ 18 µM)
9 | CCCN(CCCOc1ccccc1)CC(O)(Cn1cncn1)c1ccc(F)cc1F (racemic) | 1 (≈ 2.32 µM) | 16 (≈ 37.2 µM) | 32 (≈ 74.3 µM) | 1 (≈ 2.32 µM) | 1 (≈ 2.32 µM) | 4 (≈ 9.29 µM)
10 | CCN(CCCOc1ccccc1)CC(O)(Cn1cncn1)c1ccc(F)cc1F (racemic) | 0.0313 (≈ 0.0752 µM) | 0.5 (≈ 1.2 µM) | 2 (≈ 4.8 µM) | 1 (≈ 2.4 µM) | 1 (≈ 2.4 µM) | 1 (≈ 2.4 µM)
11 | OC(CNCCCOc1ccccc1)(Cn1cncn1)c1ccc(F)cc1F (racemic) | 0.0625 (≈ 0.161 µM) | < 0.125 | 0.5 (≈ 1.29 µM) | 1 (≈ 2.57 µM) | < 0.125 | 2 (≈ 5.15 µM)
12 | CC(C)CN(CCCOc1ccc(Br)cc1)CC(O)(Cn1cncn1)c1ccc(F)cc1F (racemic) | 4 (≈ 7.64 µM) | 8 (≈ 15.3 µM) | 8 (≈ 15.3 µM) | 16 (≈ 30.6 µM) | 4 (≈ 7.64 µM) | 8 (≈ 15.3 µM)
13 | C#CCN(CCCOc1ccc(Br)cc1)CC(O)(Cn1cncn1)c1ccc(F)cc1F (racemic) | 0.5 (≈ 0.989 µM) | 8 (≈ 15.8 µM) | 32 (≈ 63.3 µM) | 8 (≈ 15.8 µM) | 8 (≈ 15.8 µM) | 8 (≈ 15.8 µM)
14 | C=CCN(CCCOc1ccc(Br)cc1)CC(O)(Cn1cncn1)c1ccc(F)cc1F (racemic) | 2 (≈ 3.94 µM) | 1 (≈ 1.97 µM) | 16 (≈ 31.5 µM) | 4 (≈ 7.88 µM) | 2 (≈ 3.94 µM) | 8 (≈ 15.8 µM)
15 | CC(C)(C)OC(=O)CN(CCCOc1ccc(Br)cc1)CC(O)(Cn1cncn1)c1ccc(F)cc1F (racemic) | 4 (≈ 6.88 µM) | 16 (≈ 27.5 µM) | 64 (≈ 110 µM) | 64 (≈ 110 µM) | 4 (≈ 6.88 µM) | 64 (≈ 110 µM)
16 | CCOC(=O)CN(CCCOc1ccc(Br)cc1)CC(O)(Cn1cncn1)c1ccc(F)cc1F (racemic) | 4 (≈ 7.23 µM) | 16 (≈ 28.9 µM) | 16 (≈ 28.9 µM) | 32 (≈ 57.8 µM) | 32 (≈ 57.8 µM) | 16 (≈ 28.9 µM)
17 | COC(=O)CN(CCCOc1ccc(Br)cc1)CC(O)(Cn1cncn1)c1ccc(F)cc1F (racemic) | 2 (≈ 3.71 µM) | 4 (≈ 7.42 µM) | 64 (≈ 119 µM) | 8 (≈ 14.8 µM) | 4 (≈ 7.42 µM) | 8 (≈ 14.8 µM)
18 | OC(CN(CCCOc1ccc(Br)cc1)Cc1ccc(F)cc1)(Cn1cncn1)c1ccc(F)cc1F (racemic) | 4 (≈ 6.95 µM) | 8 (≈ 13.9 µM) | 2 (≈ 3.48 µM) | 32 (≈ 55.6 µM) | 8 (≈ 13.9 µM) | 16 (≈ 27.8 µM)
19 | Cc1ccc(CN(CCCOc2ccc(Br)cc2)CC(O)(Cn2cncn2)c2ccc(F)cc2F)cc1 (racemic) | 4 (≈ 7 µM) | 8 (≈ 14 µM) | 0.5 (≈ 0.875 µM) | 64 (≈ 112 µM) | 8 (≈ 14 µM) | 64 (≈ 112 µM)
20 | OC(CN(CCCOc1ccc(Br)cc1)Cc1ccccc1)(Cn1cncn1)c1ccc(F)cc1F (racemic) | 2 (≈ 3.59 µM) | 8 (≈ 14.4 µM) | 32 (≈ 57.4 µM) | 16 (≈ 28.7 µM) | 4 (≈ 7.18 µM) | 4 (≈ 7.18 µM)
21 | CCCCN(CCCOc1ccc(Br)cc1)CC(O)(Cn1cncn1)c1ccc(F)cc1F (racemic) | 2 (≈ 3.82 µM) | 4 (≈ 7.64 µM) | 4 (≈ 7.64 µM) | 4 (≈ 7.64 µM) | 4 (≈ 7.64 µM) | 16 (≈ 30.6 µM)
22 | CCCN(CCCOc1ccc(Br)cc1)CC(O)(Cn1cncn1)c1ccc(F)cc1F (racemic) | 2 (≈ 3.93 µM) | 2 (≈ 3.93 µM) | > 64 | 4 (≈ 7.85 µM) | 4 (≈ 7.85 µM) | 8 (≈ 15.7 µM)
23 | CCN(CCCOc1ccc(Br)cc1)CC(O)(Cn1cncn1)c1ccc(F)cc1F (racemic) | 0.5 (≈ 1.01 µM) | 1 (≈ 2.02 µM) | 2 (≈ 4.04 µM) | 1 (≈ 2.02 µM) | 4 (≈ 8.07 µM) | 2 (≈ 4.04 µM)
24 | OC(CNCCCOc1ccc(Br)cc1)(Cn1cncn1)c1ccc(F)cc1F (racemic) | 0.0313 (≈ 0.067 µM) | < 0.125 | 0.5 (≈ 1.07 µM) | 1 (≈ 2.14 µM) | < 0.125 | 0.5 (≈ 1.07 µM)
25 | CC(C)(C)OC(=O)CN(CCCOc1ccccc1)CC(O)(Cn1cncn1)c1ccc(F)cc1F (racemic) | 4 (≈ 7.96 µM) | 8 (≈ 15.9 µM) | > 64 | > 64 | 8 (≈ 15.9 µM) | 64 (≈ 127 µM)
26 | C=CCN(CCCOc1ccccc1)CC(O)(Cn1cncn1)c1ccc(F)cc1F (racemic) | 0.25 (≈ 0.583 µM) | 1 (≈ 2.33 µM) | 64 (≈ 149 µM) | 2 (≈ 4.67 µM) | 1 (≈ 2.33 µM) | 1 (≈ 2.33 µM)
27 | C#CCN(CCCOc1ccccc1)CC(O)(Cn1cncn1)c1ccc(F)cc1F (racemic) | 0.25 (≈ 0.586 µM) | 4 (≈ 9.38 µM) | 8 (≈ 18.8 µM) | 4 (≈ 9.38 µM) | 1 (≈ 2.34 µM) | 4 (≈ 9.38 µM)
28 | OC(Cn1cncn1)(Cn1cncn1)c1ccc(F)cc1F [FLUCONAZOLE] | 0.5 (≈ 1.63 µM) | 1 (≈ 3.27 µM) | 1 (≈ 3.27 µM) | 2 (≈ 6.53 µM) | 4 (≈ 13.1 µM) | 1 (≈ 3.27 µM)
29 | CCC(C)n1ncn(-c2ccc(N3CCN(c4ccc(OCC5COC(Cn6cncn6)(c6ccc(Cl)cc6Cl)O5)cc4)CC3)cc2)c1=O (centres undefined) [ITRACONAZOLE] | 0.125 (≈ 0.177 µM) | < 0.125 | 4 (≈ 5.67 µM) | 0.5 (≈ 0.709 µM) | 1 (≈ 1.42 µM) | 0.125 (≈ 0.177 µM)
